Results reported in ChEMBL document CHEMBL1134847, “Development of orally active nonpeptidic inhibitors of human neutrophil elastase” (J Med Chem, 2001).
Converted amounts (≈) assume the structure as drawn.

Columns and labels:
Cricetinae gen. sp. [1] = experiment: Inhibition of HNE-induced lung hemorrhage in hamsters after oral administration followed by intratracheal instillation of HNE (10 U/lung); type: functional
Procedure, shortened: (§1)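 Hamsters (n = 6-10) were dosed orally 1 h before intratracheal instillation of HNE (10 U/lung). The read-out was inhibition of the HNE-induced lung hemorrhage.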

Cricetinae gen. sp. [2] = experiment: (§2) Inhibition of HNE-induced lung hemorrhage in hamsters after oral administration of 30 mg/kg followed by intratracheal instillation of HNE (10 U/lung); type: functional; procedure, shortened: as §1
Cricetinae gen. sp. [3] = experiment: as §2; type: functional, Cricetulus griseus; procedure, shortened: as §1
[4] = Solubility was determined at a pH of 1.2 using first fluid (JP13th); type: physicochemical; details: pH 1.2
Procedure, shortened: (§3)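 Solubility was measured in μg/mL in four vehicles: JP13th first fluid (pH ca. 1.2), 1/14 M phosphate citrate buffer (pH ca. 4.0), physiological saline (pH ca. 5.5) and 1/14 M phosphate buffer (pH ca. 7.4).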

[5] = Solubility was determined at a pH of 4.0 using 1/14 M phosphate citrate buffer; type: physicochemical; details: pH 4; procedure, shortened: as §3
[6] = Solubility was determined at a pH of […] using 1/14 M phosphate buffer; type: physicochemical; details: pH 7.4
Neutrophil elastase = target: T1, Neutrophil elastase (Homo sapiens, UniProt P08246); experiment: Binding constant derived from inhibition of elastase catalyzed hydrolysis of synthetic substrate
T1 sequence (P08246 whole entry): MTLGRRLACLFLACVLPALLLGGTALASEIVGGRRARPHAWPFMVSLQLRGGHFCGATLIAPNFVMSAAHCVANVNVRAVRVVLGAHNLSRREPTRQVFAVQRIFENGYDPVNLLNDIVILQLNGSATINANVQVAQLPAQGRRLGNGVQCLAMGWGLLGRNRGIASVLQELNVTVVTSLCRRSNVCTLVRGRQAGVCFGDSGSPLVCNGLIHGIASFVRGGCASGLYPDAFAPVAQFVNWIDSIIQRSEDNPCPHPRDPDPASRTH

For `CC(C)[C@H](NC(=O)Cn1c(-c2ccccc2)nccc1=O)C(=O)c1nnc(C2(C)CC2)o1`, which ED50 (Cricetinae gen. sp. [1]) is on record?
The ED50 was 6.6 mg/kg.

Which ED50 (Cricetinae gen. sp. [1]) does the source give for `CC(C)[C@H](NC(=O)Cn1c(-c2ccc(F)cc2)ncc(N)c1=O)C(=O)c1nnc(C(C)(C)c2ccccc2)o1` here?
Its ED50 is 10 mg/kg.

With `CC(C)[C@H](NC(=O)Cn1c(-c2ccccc2)ncc(N)c1=O)C(=O)c1nnc(C2(C)CC2)o1` as the molecule, how does the ED50 (Cricetinae gen. sp. [2]) read?
Its ED50 is 11 mg/kg.

For `CC(C)[C@H](NC(=O)Cn1c(-c2ccc(F)cc2)nccc1=O)C(=O)c1nnc(C(C)(C)c2ccccc2)o1`, which inhibition in vivo at 30 mg/kg (Cricetinae gen. sp. [2]) is on record?
Its inhibition in vivo at 30 mg/kg is 61%.

With `CC(C)[C@H](NC(=O)Cn1c(-c2ccc(F)cc2)ncc(N)c1=O)C(=O)c1nnc(Cc2ccccc2)o1` as the molecule, how does the inhibition in vivo at 30 mg/kg (Cricetinae gen. sp. [2]) read?
Its inhibition in vivo at 30 mg/kg is 53%.

With `CC(C)[C@H](NC(=O)Cn1c(-c2ccc(F)cc2)ncc(N)c1=O)C(=O)c1nnc(-c2ccccc2)o1` as the molecule, how does the inhibition in vivo at 30 mg/kg (Cricetinae gen. sp. [3]) read?
The inhibition in vivo at 30 mg/kg was 9%.

Which solubility [4] does the source give for `CC(C)[C@H](NC(=O)Cn1c(-c2ccccc2)ncc(N)c1=O)C(=O)c1nnc(C(C)(C)c2ccccc2)o1` here?
The solubility was 499 µg/mL (≈ 970 µM).

What about the solubility [5] of the same molecule?
The solubility was 26 µg/mL (≈ 50.5 µM).

And the solubility [6]?
Its solubility is 20 µg/mL (≈ 38.9 µM).

What about the ED50 (Cricetinae gen. sp. [1]) of the same molecule?
The ED50 was 25 mg/kg.

For `CC(C)[C@H](NC(=O)[C@@H]1CCCN1C(=O)[C@@H](NS(C)(=O)=O)C(C)C)C(=O)c1nnc(C(C)(C)C)o1`, which inhibition in vivo at 30 mg/kg (Cricetinae gen. sp. [2]) is on record?
The inhibition in vivo at 30 mg/kg was 17%.

With `CC(C)[C@H](NC(=O)Cn1c(-c2ccccc2)nccc1=O)C(=O)c1nnc(C(C)(C)C)o1` as the molecule, how does the ED50 (Cricetinae gen. sp. [1]) read?
The ED50 was 4 mg/kg.

For `COc1ccc(-c2nnc(C(=O)[C@@H](NC(=O)Cn3c(-c4ccc(F)cc4)ncc(N)c3=O)C(C)C)o2)cc1`, which Ki (Neutrophil elastase) is on record?
Its Ki is 21.2 nM.

What about the inhibition in vivo at 30 mg/kg (Cricetinae gen. sp. [2]) of the same molecule?
The inhibition in vivo at 30 mg/kg was 13%.

With `Cc1cccc(Cc2nnc(C(=O)[C@@H](NC(=O)Cn3c(-c4ccc(F)cc4)ncc(N)c3=O)C(C)C)o2)c1` as the molecule, how does the ED50 (Cricetinae gen. sp. [1]) read?
Its ED50 is 13 mg/kg.

What does the source list for `CC(C)[C@H](NC(=O)COc1cccc(-c2ccccc2)n1)C(=O)c1nnc(C(C)(C)C)o1`?
Ki (Neutrophil elastase): 4280 nM; inhibition in vivo at 30 mg/kg (Cricetinae gen. sp. [2]): 28%

For `CC(C)C[C@@H]1NC(=O)N(CC(=O)N[C@H](C(=O)c2nnc(C(C)(C)C)o2)C(C)C)C1=O`, which inhibition in vivo at 30 mg/kg (Cricetinae gen. sp. [2]) is on record?
Its inhibition in vivo at 30 mg/kg is 0%.

Which inhibition in vivo at 30 mg/kg (Cricetinae gen. sp. [3]) does the source give for `CC(C)c1nnc(C(=O)[C@@H](NC(=O)Cn2c(-c3ccc(F)cc3)ncc(N)c2=O)C(C)C)o1` here?
The inhibition in vivo at 30 mg/kg was 79%.

With `CC(C)C(NC(=O)Cn1c(-c2ccc(F)cc2)ncc(N)c1=O)C(=O)C(F)(F)F` (centres undefined) as the molecule, how does the ED50 (Cricetinae gen. sp. [1]) read?
The ED50 was 7.5 mg/kg.

What does the source list for `CC(C)[C@H](NC(=O)[C@@H]1Cc2ccccc2N1C(=O)c1c[nH]cn1)C(=O)c1nnc(C(C)(C)C)o1`?
Ki (Neutrophil elastase): 79.7 nM; inhibition in vivo at 30 mg/kg (Cricetinae gen. sp. [2]): 81%

For `CC(C)[C@H](NC(=O)C1Cc2ccccc2CN1C(=O)c1c[nH]cn1)C(=O)c1nnc(C(C)(C)C)o1` (some centres undefined), which Ki (Neutrophil elastase) is on record?
Its Ki is 309 nM.

What about the inhibition in vivo at 30 mg/kg (Cricetinae gen. sp. [2]) of the same molecule?
Its inhibition in vivo at 30 mg/kg is 29%.
